Results on 33 compounds are retold here after ChEMBL document CHEMBL3124909, “Heat shock protein 70 inhibitors. 2. 2,5'-thiodipyrimidines, 5-(phenylthio)pyrimidines, 2-(pyridin-3-ylthio)pyrimidines, and 3-(phenylthio)pyridines as reversible binders to an allosteric site on heat shock protein 70” (J Med Chem, 2014).

One test has as its system MOLM-13. Kind of test: Induction of apoptosis in human MOLM13 cells assessed as caspase 3/7 activation after 16 hrs by fluorescence assay. Format: functional, cell-based. A digest of the protocol: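 MOLM-13 cells at 30000/well in RPMI, held up to 24 h (37 °C, 5% CO2), then exposed 16 h to compound or DMSO. Buffer with 10 mM HEPES pH 7.5, 2 mM EDTA, 0.1% CHAPS and 25 μM Z-DEVD-R110 substrate added; fluorescence read once signal stabilized. Percent apoptotic increase calculated relative to control cells.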

Another test has as its system Kasumi 1. Kind of test: Cytotoxicity against human Kasumi-1 cells after 72 hrs by alamar blue assay. Format: functional, cell-based. The method, boiled down: (§1)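 Alamar Blue (resazurin) viability assay: attached cells (SKBr3) plated at 8000/well, suspension cells (Kasumi-1) at 20000/well, left 24 h at 37 °C, then drug added in triplicate for 72 h. Alamar Blue 50 μM added, fluorescence read 6 h later (ex 530, em 580 nm). Growth inhibition versus control corrected for time-zero population; IC50 = concentration giving 50% growth inhibition.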
For orientation: Resazurin is reduced to fluorescent resorufin, in cell work by metabolically active cells.

Test [1] deals with SK-BR-3. Kind of test: Inhibition of HSP70 in human SKBR3 cells assessed as Raf-1 degradation by Western blotting analysis. Format: cell-based. A digest of the protocol:
(§2)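 Cells (SKBr3, MDA-MB-468, MiaPaCa-2 in DME/F12; MOLM-13 in RPMI; 10% FBS) grown to 60–70% confluence, then given inhibitor or DMSO. Lysis in 50 mM Tris pH 7.4, 150 mM NaCl, 1% NP-40. Protein measured by BCA, and client proteins or cleaved PARP detected by immunoblotting with peroxidase-conjugated secondary antibody.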

The nature of test [2]: Cytotoxicity against human SKBR3 cells after 72 hrs by alamar blue assay. In kind it is functional, SK-BR-3. The method, boiled down: as §1
The target in test [3] is Heat shock protein HSP 90-beta (Homo sapiens) (UniProt P08238). Kind of test: Displacement of GM-Cy3B from HSP90 in human SKBR3 cells after 24 hrs by fluorescence polarization assay. The conditions noted are these: SK-BR-3.
Chain of Heat shock protein HSP 90-beta (Homo sapiens) (P08238 whole entry): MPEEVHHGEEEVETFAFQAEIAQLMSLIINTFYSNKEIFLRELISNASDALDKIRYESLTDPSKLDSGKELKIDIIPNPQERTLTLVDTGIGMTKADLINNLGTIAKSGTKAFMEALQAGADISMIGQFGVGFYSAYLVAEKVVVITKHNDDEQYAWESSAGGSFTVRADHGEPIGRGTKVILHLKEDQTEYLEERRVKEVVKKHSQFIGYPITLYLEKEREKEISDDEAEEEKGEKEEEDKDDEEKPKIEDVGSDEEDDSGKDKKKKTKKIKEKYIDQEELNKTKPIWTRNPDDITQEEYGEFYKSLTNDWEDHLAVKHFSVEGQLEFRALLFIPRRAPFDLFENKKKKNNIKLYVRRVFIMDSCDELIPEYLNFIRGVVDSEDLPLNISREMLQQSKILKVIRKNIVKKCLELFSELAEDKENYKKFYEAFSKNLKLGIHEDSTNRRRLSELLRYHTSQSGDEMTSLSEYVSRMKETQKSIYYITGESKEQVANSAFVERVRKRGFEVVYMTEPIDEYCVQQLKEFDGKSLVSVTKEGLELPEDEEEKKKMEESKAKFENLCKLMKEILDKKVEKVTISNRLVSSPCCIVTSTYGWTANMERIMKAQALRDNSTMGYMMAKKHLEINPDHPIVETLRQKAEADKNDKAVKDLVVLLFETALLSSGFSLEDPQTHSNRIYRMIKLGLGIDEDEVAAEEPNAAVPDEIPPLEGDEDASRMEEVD
Test [4] concerns SK-BR-3. Kind of test: Induction of apoptosis in human SKBR3 cells assessed as c-PARP cleavage by Western blotting analysis. In kind it is functional. A digest of the protocol:
as §2
Background: Immunoblotting shows a protein as a band on a membrane.

Test [5] deals with SK-BR-3. Kind of test: Inhibition of HSP70 in human SKBR3 cells assessed as HER2 degradation by Western blotting analysis. Format: cell-based. The method, boiled down:
as §2

Setting [6] is: Homo sapiens, MOLM-13, 16 h, read-out: IC50.
[7] abbreviates: Homo sapiens, Kasumi 1, 72 h, read-out: IC50.

As usually defined, the IC50 is the point on the concentration scale where inhibition reaches its midpoint. `COc1nc(N2CCN(C)CC2)ccc1Sc1nccc(NC(=O)C2CC2)n1`: the figures for the IC50 with MOLM-13 (setting [6]) and in the test on Kasumi 1 (setting [7]) were 63 µM and 58.5 µM, respectively.
For `CCC(=O)Nc1ccnc(Sc2c(C)nc(N3CCN(C)CC3)nc2C)n1`, the concentration for half-maximal inhibition (IC50) in the test with MOLM-13 (setting [6]) amounted to 98 µM.
For `CC(=O)Nc1cccc(Sc2cnc(N3CCN(C)CC3)nc2OCc2ccccc2)c1`, the IC50 in the test with MOLM-13 (setting [6]) amounted to 10.2 µM; with Kasumi 1 (setting [7]), 5.2 µM.
On to `Cc1nc(N2CCN(C)CC2)nc(C)c1Sc1nccc(NC(=O)c2ccco2)n1`, for which the half-inhibitory concentration (IC50) is 32 µM with MOLM-13 (setting [6]) and 30.3 µM in the test with Kasumi 1 (setting [7]). The INH was 25 µM in the test with SK-BR-3 [1], more than 250 µM in test [3], 30 µM with SK-BR-3 [4] and 25 µM with SK-BR-3 [5]. This compound also displayed a GI in test [2] of 30 µM.
As to `COc1nc(N2CCN(C)CC2)nc(OC)c1Sc1nccc(NC(C)=O)n1`, in the test with MOLM-13 (setting [6]), the IC50 worked out at 150 µM.
As to `CN1CCN(c2ncc(Sc3cccc(NC(=O)CN)c3)c(OCc3ccncc3)n2)CC1`, the results for the 50% inhibitory concentration (IC50) in the test with MOLM-13 (setting [6]) and in the test with Kasumi 1 (setting [7]) were 7.8 µM and 10.7 µM, respectively.
In the case of `CC(N)C(=O)Nc1cccc(Sc2cnc(N3CCN(C)CC3)nc2OCc2ccccc2)c1` (stereo not drawn), the concentration for half-maximal inhibition (IC50) in the test with MOLM-13 (setting [6]) was 2 µM; with Kasumi 1 (setting [7]), 4.8 µM.
For `COc1nc(N2CCN(C)CC2)nc(OC)c1Sc1cccc(NC(=O)CN)c1`, the IC50 with MOLM-13 (setting [6]) stood at 18 µM; in the test with Kasumi 1 (setting [7]), 22.5 µM. The INH in the test on SK-BR-3 [1] is 20 µM; in test [3], more than 500 µM; in the test with SK-BR-3 [4] it was 40 µM; in the test with SK-BR-3 [5], 20 µM. The compound further gave a GI in test [2] of 25 µM.
For the compound `CCC(=O)Nc1cccc(Sc2ccc(N3CCN(C)CC3)nc2OC)c1`, the 50% inhibitory concentration (IC50) with MOLM-13 (setting [6]) turned out to be 39 µM.
Regarding `COc1nc(N2CCN(C)CC2)nc(OC)c1Sc1nc(N)cc(NC(=O)CCN(C)C)n1`, the IC50 is 25 µM in the test with MOLM-13 (setting [6]) and 14.7 µM with Kasumi 1 (setting [7]). Also, the INH in the test on SK-BR-3 [1] was 50 µM; in test [3], more than 500 µM; with SK-BR-3 [4] it was 75 µM; with SK-BR-3 [5] it was 70 µM.
As to `CCC(=O)Nc1ccnc(Sc2c(OC)nc(N3CCN(C)CC3)nc2OC)n1`, the half-maximal inhibitory concentration (IC50) with MOLM-13 (setting [6]) is 142 µM.
On to `COc1nc(N2CCN(C)CC2)ccc1Sc1cccc(NC(=O)C2CC2)c1`, for which the figures for the IC50 in the test on MOLM-13 (setting [6]) and in the test on Kasumi 1 (setting [7]) were 32 µM and 36.4 µM, respectively.
Turning to `COc1nc(N2CCN(C)CC2)nc(OC)c1Sc1cccc(NC(=O)C2CCC2)c1`, the half-inhibitory concentration (IC50) in the test with MOLM-13 (setting [6]) came to 60 µM; in the test with Kasumi 1 (setting [7]) it was 47.2 µM. Besides, the INH with SK-BR-3 [1] was 45 µM; in test [3] it was more than 250 µM; with SK-BR-3 [4] it was 75 µM; in the test on SK-BR-3 [5] it was 70 µM. Also, the GI in test [2] turned out to be 70 µM.
For `CN1CCN(c2ncc(Sc3cccc(NC(=O)CN)c3)c(-c3ccccc3)n2)CC1`, the half-maximal inhibitory concentration (IC50) came to 25.2 µM in the test on MOLM-13 (setting [6]) and 20.8 µM in the test with Kasumi 1 (setting [7]).
On to `COc1nc(N2CCN(C)CC2)nc(OC)c1Sc1cccc(NC(=O)c2ccccc2)c1`, for which the figures for the concentration for half-maximal inhibition (IC50) in the test on MOLM-13 (setting [6]) and with Kasumi 1 (setting [7]) were 8 µM and 8.1 µM, respectively. In addition, the INH in the test with SK-BR-3 [1] came to 10 µM; in test [3], 497 µM; in the test with SK-BR-3 [4], 7.5 µM; in the test on SK-BR-3 [5], 7.5 µM. Further, the GI in test [2] was 8 µM.
As to `CN1CCN(c2ccc(Sc3cccc(NC(=O)CN)c3)c(O)n2)CC1`, in the test with MOLM-13 (setting [6]), the IC50 was more than 250 µM.
Turning to `CCC(=O)Nc1cccc(Sc2c(OC)nc(N3CCN(C)CC3)nc2OC)c1`, the 50% inhibitory concentration (IC50) with MOLM-13 (setting [6]) amounted to 65 µM. Moreover, the INH in the test on SK-BR-3 [1] is 80 µM; in test [3], more than 500 µM; in the test with SK-BR-3 [4] it was 75 µM; in the test with SK-BR-3 [5], 75 µM. The GI in test [2] amounted to 55 µM.
As to `CCC(=O)Nc1ccnc(Sc2ccc(N3CCN(C)CC3)nc2OC)n1`, the half-maximal inhibitory concentration (IC50) in the test with MOLM-13 (setting [6]) amounted to 102 µM.
With `CCCCCCCC(=O)Nc1cc(N)nc(Sc2c(OC)nc(N3CCN(C)CC3)nc2OC)n1`, the concentration for half-maximal inhibition (IC50) in the test with MOLM-13 (setting [6]) is more than 50 µM. Further, the INH is more than 25 µM in the test on SK-BR-3 [1], more than 500 µM in test [3], more than 25 µM in the test with SK-BR-3 [4] and more than 25 µM with SK-BR-3 [5].
Consider `CCOc1nc(N2CCN(C)CC2)nc(OCC)c1Sc1nc(N)cc(NC(=O)C2CC2)n1`, for which, in the test with MOLM-13 (setting [6]), the IC50 came to 95 µM.
Turning to `COc1nc(N2CCN(C)CC2)nc(OC)c1Sc1nc(N)cc(NC(C)=O)n1`, the IC50 with MOLM-13 (setting [6]) is 165 µM. Also, the INH with SK-BR-3 [1] was 150 µM; in test [3], more than 500 µM; in the test with SK-BR-3 [4], 180 µM; in the test on SK-BR-3 [5], 125 µM.
For the compound `COc1nc(N2CCN(C)CC2)ccc1Sc1cccc(NC(=O)c2ccccc2)c1`, the concentration for half-maximal inhibition (IC50) was found to be 20 µM in the test on MOLM-13 (setting [6]) and 4.7 µM with Kasumi 1 (setting [7]). Moreover, the INH in the test on SK-BR-3 [1] was 20 µM; in test [3], more than 250 µM; with SK-BR-3 [4], 25 µM; in the test with SK-BR-3 [5], 19 µM. The compound also had a GI in test [2] of 20 µM.
Turning to `CN1CCN(c2ncc(Sc3cccc(NC(=O)C4CCCN4)c3)c(OCc3ccccc3)n2)CC1` (stereo not drawn), the half-inhibitory concentration (IC50) with MOLM-13 (setting [6]) is 1.7 µM; in the test on Kasumi 1 (setting [7]), 2.9 µM.
As to `COc1nc(N2CCN(C)CC2)ncc1Sc1cccc(NC(=O)CN)c1`, the half-inhibitory concentration (IC50) in the test on MOLM-13 (setting [6]) was found to be 13 µM; in the test with Kasumi 1 (setting [7]), 25.2 µM. Further, the INH is 15 µM in the test with SK-BR-3 [1], more than 500 µM in test [3], 19 µM with SK-BR-3 [4] and 18 µM in the test on SK-BR-3 [5]. The GI in test [2] came to 15 µM.
In the case of `CN1CCN(c2ncc(Sc3cccc(NC(=O)c4ccccc4)c3)c(OCc3ccccc3)n2)CC1`, the IC50 with MOLM-13 (setting [6]) stood at 4.1 µM; in the test with Kasumi 1 (setting [7]) it was 3.1 µM.
As to `CCOc1nc(N2CCN(C)CC2)nc(OCC)c1Sc1nc(N)cc(NC(=O)CC)n1`, the IC50 in the test on MOLM-13 (setting [6]) came out at 37 µM; with Kasumi 1 (setting [7]), 51.4 µM. The INH is 70 µM with SK-BR-3 [1], more than 250 µM in test [3], 80 µM in the test on SK-BR-3 [4] and 50 µM in the test on SK-BR-3 [5]. The GI in test [2] is 55 µM.
Consider `COc1nc(N2CCN(C)CC2)nc(OC)c1Sc1cccc(NC(=O)C2CCCCC2)c1`, for which the IC50 entry with MOLM-13 (molm-13) and in the test with Kasumi 1 (kasumi 1) was “ND(Insoluble)” in each case.
In the case of `C=CCC(=O)Nc1cccc(Sc2c(OC)nc(N3CCN(C)CC3)nc2OC)c1`, the IC50 with MOLM-13 (setting [6]) is 65 µM.
`C=CC(=O)Nc1cc(N)nc(Sc2c(OCC)nc(N3CCN(C)CC3)nc2OCC)n1`: the INH with SK-BR-3 [1] was 2.5 µM; in test [3], more than 500 µM; in the test on SK-BR-3 [4], 1.5 µM; in the test with SK-BR-3 [5], 1 µM. Besides, in test [2], the GI came to 1.1 µM.
Consider `Cc1nc(N2CCN(C)CC2)nc(C)c1Sc1nccc(NC(=O)C2CC2)n1`, for which the IC50 with MOLM-13 (setting [6]) was 68 µM; in the test on Kasumi 1 (setting [7]) it was 60.5 µM.
As to `C=CC(=O)Nc1ccnc(Sc2c(C)nc(N3CCN(C)CC3)nc2C)n1`, the INH with SK-BR-3 [1] is 5 µM; in test [3], more than 500 µM; with SK-BR-3 [4], 5 µM; in the test on SK-BR-3 [5] it was 4 µM. This compound yielded a GI in test [2] of 1.8 µM.
Consider `CC(C)C(N)C(=O)Nc1cccc(Sc2cnc(N3CCN(C)CC3)nc2OCc2ccccc2)c1` (stereo not drawn), for which the IC50 is 2.4 µM in the test on MOLM-13 (setting [6]) and 3.1 µM in the test on Kasumi 1 (setting [7]).
The corresponding values for `COc1nc(N2CCN(C)CC2)ccc1Sc1cccc(NC(=O)CN)c1` are 21 µM and 19.1 µM.
